PMC5004525 (Pharmacognosy Research, 2016)
Entries after “also recorded” stand apart in the source; their conditions may differ.

Assays:
Format in all cases: biochemical
[1] = target: human glutathione transferase Pi-1 (hGSTP1) (Homo sapiens, UniProt P09211); test: Inhibition of human GST Pi-1
In short: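 Purified recombinant human GSTP1 (0.003 mg/mL) in 0.1 M potassium phosphate, pH 6.5, with 0.001 M GSH and CDNB as substrate. Test compounds were tested at 0.01–500 µM and extracts at 0.01–1000 µg/mL. CDNB–GSH conjugation was read at 340 nm over 20 min. The blank replaced enzyme with buffer. Activity is expressed as percent of no-inhibitor control, 5 replicates.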

[2] = target: T1, human recombinant UGT1A1 (Homo sapiens, UniProt P22309); test: UGT-Glo luminescent inhibition assay, human recombinant UGT1A1
T1 sequence (P22309 26-533): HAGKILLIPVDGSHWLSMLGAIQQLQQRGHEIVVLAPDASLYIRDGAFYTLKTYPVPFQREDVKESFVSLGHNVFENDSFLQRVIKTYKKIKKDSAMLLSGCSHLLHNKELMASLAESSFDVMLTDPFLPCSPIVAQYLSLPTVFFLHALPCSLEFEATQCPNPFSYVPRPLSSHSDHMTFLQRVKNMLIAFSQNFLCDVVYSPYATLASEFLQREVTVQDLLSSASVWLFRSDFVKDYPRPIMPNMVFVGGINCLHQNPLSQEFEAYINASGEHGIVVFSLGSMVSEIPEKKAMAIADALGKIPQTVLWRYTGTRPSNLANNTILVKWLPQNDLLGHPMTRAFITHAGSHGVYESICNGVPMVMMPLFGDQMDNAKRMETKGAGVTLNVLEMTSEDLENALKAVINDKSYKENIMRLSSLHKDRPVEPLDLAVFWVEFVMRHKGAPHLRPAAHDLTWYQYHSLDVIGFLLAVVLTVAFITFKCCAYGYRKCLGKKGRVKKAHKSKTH
In short: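 UGT-Glo luminescent assay at 37°C with 0.1 mg/mL UGT supersomes, 20 µM multienzyme substrate and 4 mM UDPGA. Incubation was 90 min for UGT1A1 and 60 min for UGT2B7. Reactions were stopped with luciferin detection reagent plus D-cysteine for 20 min at room temperature, then luminescence read. Control microsomes lacking UGT served as negative control. Extracts were tested at 0.1–1000 µg/mL and constituents at 0.02–200 µM. IC50 was fitted by nonlinear regression; three determinations from two experiments.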

[3] = tested on: rat liver glutathione transferase enzyme; test: Inhibition of rat liver GST
In short: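 Rat liver cytosol was the 100,000 ×g 60 min supernatant, taken after a 12,500 ×g spin of homogenate in 67 mM phosphate, pH 7.4, with 1.15% KCl. Assay used 0.125 mg/mL cytosol, 0.1 M potassium phosphate pH 6.5, 0.001 M GSH and CDNB, read at 340 nm for 5 min. Blanks used cytosol heat-denatured at 60°C for 20 min.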

[4] = tested on: rat liver UDP-glucuronosyltransferase enzyme (rat liver microsomes); test: Inhibition of rat liver UGT in rat liver microsomes; conditions: up to the highest concentration investigated
[5] = target: T2, human recombinant UGT2B7 (Homo sapiens, UniProt P16662); test: UGT-Glo luminescent inhibition assay, human recombinant UGT2B7; conditions: human recombinant enzyme
T2 sequence (P16662 24-529): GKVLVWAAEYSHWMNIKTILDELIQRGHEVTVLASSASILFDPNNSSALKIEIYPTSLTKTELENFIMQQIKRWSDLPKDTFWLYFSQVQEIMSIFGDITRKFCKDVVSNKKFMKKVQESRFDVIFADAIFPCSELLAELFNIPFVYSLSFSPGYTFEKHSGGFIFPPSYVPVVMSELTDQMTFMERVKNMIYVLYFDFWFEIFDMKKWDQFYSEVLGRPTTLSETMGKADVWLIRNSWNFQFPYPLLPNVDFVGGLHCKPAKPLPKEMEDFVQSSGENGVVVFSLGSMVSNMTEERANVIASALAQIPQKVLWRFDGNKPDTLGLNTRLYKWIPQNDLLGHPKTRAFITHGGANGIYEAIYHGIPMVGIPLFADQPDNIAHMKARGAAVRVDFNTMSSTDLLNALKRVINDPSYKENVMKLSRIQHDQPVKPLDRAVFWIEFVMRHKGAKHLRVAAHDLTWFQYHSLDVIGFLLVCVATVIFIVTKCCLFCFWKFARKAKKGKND

human glutathione transferase Pi-1 (hGSTP1), sequence (P09211 2-210 limits assumed): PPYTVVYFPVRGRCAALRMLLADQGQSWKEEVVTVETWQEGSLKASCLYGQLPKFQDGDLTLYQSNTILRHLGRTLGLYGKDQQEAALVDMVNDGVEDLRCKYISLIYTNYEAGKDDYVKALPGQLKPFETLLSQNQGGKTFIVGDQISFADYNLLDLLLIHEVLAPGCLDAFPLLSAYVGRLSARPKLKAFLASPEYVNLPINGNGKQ

inhibition of hGSTP1 (in words) [1]	percentage of inhibition of hGSTP1 activity ([1]; at the highest concentration determined (compounds 500 µM))	inhibition of UGT1A1 (in words) ([2]; human recombinant enzyme)	inhibition of rat liver GST (in words) [3]	inhibition of rat liver UGT enzyme activity (in words) [4]	inhibition at 500 µM ([1]; read-out: percentage of inhibition of hGSTP1 activity)	inhibitory effect on UGT1A1 compared to UGT2B7 ([2]; ratio of IC50 values UGT2B7/UGT1A1)	IC50, rat liver GST ([3]; CDNB substrate, mean ± SEM, n = 5)	Compound	inhibition of UGT2B7 (in words) [5]
did not show inhibition	< 50%	weaker inhibition	very low inhibition or no inhibition	did not show any inhibition	–	–	–	CC(C)=CCCC(C)c1ccc(C)cc1 (centres unmarked) [Curcumene, curcumene]	did not show any inhibition; also recorded: weaker inhibition
did not show inhibition	–	–	very low inhibition or no inhibition	–	< 50%	3 times	–	CC(C)=CCC[C@@H](C)c1ccc(C)c(O)c1 [Xanthorrhizol, xanthorrhizol]	–
–	–	–	–	–	–	–	4.83 ± 2.29 µg/mL	Tannic acid [reference compound]	–
